This note sets out measurements from ChEMBL document CHEMBL1126038, “3-(2-Carboxyindol-3-yl)propionic acid-based antagonists of the N-methyl-D-aspartic acid receptor associated glycine binding site” (J Med Chem, 1992).

One test concerns the target Glutamate NMDA receptor. Briefly: Ability to compete with [3H]glycine for strychnine-insensitive binding sites on rat cortical and hippocampal membrane. Format: tissue-based, Hippocampus. In outline:
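Rat cortical plus hippocampal membranes, competing against [³H]glycine at strychnine-insensitive sites. Values are the mean of ≥2 experiments, with SE within 10-30% of the mean.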

Test [1] can be described thus: Ability to compete with […] for rat cortical and hippocampal membrane glutamate binding site. The format is tissue-based, Hippocampus. In outline:
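Competition binding against [³H]CPP at the glutamate site, using rat cortical and hippocampal membranes. Values are means of two or more experiments, with standard errors ±10-30% of the mean.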

Test [2] addresses Glutamate NMDA receptor (Rattus norvegicus) (UniProt P35439+Q00959+Q00960+Q00961+Q62645+Q8VHN2+Q9R1M7). Briefly: Ratio of the inhibitory activity against […] for rat cortical and hippocampal membrane glutamate binding site to [3H]glycine for rat cortical and hippocampal membrane binding site. The format is tissue-based. As to conditions: Hippocampus.
The target in test [3] is Glutamate receptor ionotropic, NMDA 1 (Rattus norvegicus, UniProt P35439). The experiment in a line: The compound was evaluated for the ability to compete with [3H]glycine for strychnine-insensitive binding sites on rat cortical and hippocampal membrane. Format: tissue-based, Hippocampus. A digest of the protocol: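 Rat cortical plus hippocampal membranes, competing against [³H]glycine at strychnine-insensitive sites. […] Values are the mean of ≥2 experiments, with SE within 10-30% of the mean.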

Test [4] in a line: The compound was evaluated for the ability to compete with […] for rat cortical and hippocampal membrane glutamate binding site. The format is tissue-based, Hippocampus. A digest of the protocol: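 Competition binding against [³H]CPP at the glutamate site, using rat cortical and hippocampal membranes. […] Values are means of two or more experiments, with standard errors ±10-30% of the mean.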

In test [5] the test system is Mus musculus. Briefly: The compound was evaluated in vivo for the anticonvulsant activity in quinolinic acid + probenecid seizure model (intravenous), for 5 min drug pretreatment time. Format: functional. In outline:
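Quinolinic acid seizure in mice: probenecid 200 mg/kg ip given 30 min before the test compound. Test compound in distilled water with Tween (1 mL/kg), then icv quinolinic acid (7.7 μg in 5 μL saline). Mice were watched 15 min for clonic-tonic seizures.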

In test [6] the test system is Mus musculus. The experiment in a line: The compound was evaluated in vivo for the anticonvulsant activity in audiogenic seizure model (intraperitoneal), for 2 hr drug pretreatment time. Format: functional. As to conditions: ip. In outline:
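Male DBA/2J audiogenic-susceptible mice (groups of 6-8) got test compound in methylcellulose, with saline controls by the same route. A 110 dB (12 KHz) sound was given for 30 s. Absence of tonic hindlimb extension counted as protection. ED50 was reported.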

The subject of test [7] is Mus musculus. Briefly: The compound was evaluated in vivo for the anticonvulsant activity in quinolinic acid seizure model (intravenous), for 5 min drug pretreatment time. The format is functional. A digest of the protocol: (§1)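 Mice got test compound in distilled water with a few drops of Tween (1 mL/kg) at set times before icv quinolinic acid (7.7 μg in 5 μL saline). Clonic-tonic seizures were watched for 15 min, and non-convulsing mice counted as protected.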

The test system of test [8] is Mus musculus. The experiment in a line: The compound was evaluated in vivo for the anticonvulsant activity in quinolinic acid seizure model (intracerebroventricular), for 5 min drug pretreatment time. Format: functional. As to conditions: central. A digest of the protocol:
as §1

Test [9] deals with Glutamate receptor ionotropic, kainate. Briefly: The compound was evaluated […] for the competitive binding against [3H]kainate for rat cortical and hippocampal membrane glutamate binding site.
Test [10] concerns the target Glutamate receptor ionotropic, AMPA (Rattus norvegicus, UniProt P19490+P19491+P19492+P19493). Briefly: The compound was evaluated […] for the competitive binding against […] for rat cortical and hippocampal membrane glutamate binding site.
Test [11] relates to Mus musculus. Briefly: The compound was evaluated in vivo for the anticonvulsant activity in quinolinic acid seizure model (intraperitoneal), for 2 hr drug pretreatment time. The format is functional. As to conditions: ip. In outline: as §1

pIC50: −log10 of the molar value. Where only a bound is given, the exact number is not on record here.

One may read the pIC50 as −log10 of the IC50, conventionally taken in molar units. A high value points to a low IC50. At Glutamate NMDA receptor, `O=C(O)CCc1c(C(=O)O)[nH]c2cc(F)ccc12` showed a pIC50 of 5.30.
On to `O=C(O)c1cc(O)c2c(Cl)cc(Cl)cc2n1`, for which the negative-log IC50 (pIC50) in test [1] was 4.92; on Glutamate NMDA receptor, 6.84. Also, the Ratio in test [2] was 80.
As for `O=C(O)CCc1cc(C(=O)O)nc2ccccc12`, the pIC50 (in [1]; at Glutamate NMDA receptor) was under 4.00 each time.
On to `O=C(O)c1cc2ccccc2[nH]1` [INDOLE-2-CARBOXYLIC ACID], for which, in test [1], the negative logarithm of the IC50 (pIC50) is 2.38. Further, in [2], the Ratio was determined as 40.
With `COc1cc(C(=O)O)nc2ccccc12`, the negative logarithm of the IC50 (pIC50) in test [3] and in test [4] was under 4.00 throughout.
As to `Cn1c(C(=O)O)c(CCC(=O)O)c2c(Cl)cc(Cl)cc21`, the pIC50 in test [1] is under 4.00; at Glutamate NMDA receptor it was 4.35. The Ratio in test [2] is over 2.
On the same counts, the results for `O=C(O)CCc1c(C(=O)O)[nH]c2c(Cl)cccc12` are under 3.00, under 4.00 and over 1.
At Glutamate NMDA receptor, `O=C(O)CCc1c(C(=O)O)[nH]c2ccc3ccccc3c12` gave a negative-log IC50 (pIC50) of under 4.00.
Turning to `O=C(O)CCc1c(C(=O)O)[nH]c2cc(Cl)cc(Cl)c12`, the ED50 with Mus musculus [5] was 50 mg/kg; in the test on Mus musculus [6] it was 100 mg/kg; in the test with Mus musculus [7], over 50 mg/kg; in the test on Mus musculus [8] it was 1.5 µg; with Mus musculus [11], 256 mg/kg. Besides, the negative logarithm of the IC50 (pIC50) in test [1] is 3.45; at Glutamate NMDA receptor, 6.77; in test [9], 3.38; in test [10], 3.56. Further, in [2], the Ratio was 2100 CPP/GLY.
For `O=C(O)CCc1c(C(=O)O)[nH]c2cc(Cl)ccc12`, the figures for the negative logarithm of the IC50 (pIC50) (in [1]; at Glutamate NMDA receptor) were 3.55 and 5.70, respectively. For the same compound, in test [2], the Ratio was 140.
The matching figures for `COc1ccc2c(CCC(=O)O)c(C(=O)O)[nH]c2c1`: 3.85, 4.89 and 11.
Regarding `CS(=O)(=O)Nc1ccc2c(CCC(=O)O)c(C(=O)O)[nH]c2c1`, the pIC50 on Glutamate NMDA receptor is under 4.00.
For the compound `O=C(O)CCc1c(C(=O)O)[nH]c2cccc([N+](=O)[O-])c12`, at Glutamate NMDA receptor, the pIC50 was 4.12.
The same measure, in the same setting: as for `O=C(O)CCc1c(C(=O)O)[nH]c2cc([N+](=O)[O-])ccc12`, the figure is 5.60.
Consider `O=C(O)CSc1c(C(=O)O)[nH]c2ccccc12`, for which the pIC50 was 4.80 in test [1] and 4.92 at Glutamate NMDA receptor. For the same compound, in test [2], the Ratio amounted to 1.6.
For `O=C(O)CSc1c(C(=O)O)[nH]c2cc(Cl)cc(Cl)c12`, the negative-log IC50 (pIC50) was 7.00 on Glutamate NMDA receptor, under 4.00 in [9] and under 4.00 in test [10].
In turn, `O=C(O)CCc1c(C(=O)O)[nH]c2cc(Oc3ccccc3)ccc12` had a pIC50 on Glutamate NMDA receptor of under 3.00.
Still for that read-out and setting: as for `O=C(O)CCc1c(C(=O)O)[nH]c2cccc(C(F)(F)F)c12`, the figure is 4.89.
As for `O=C(O)CCc1c(C(=O)O)[nH]c2ccccc12`, the negative-log IC50 (pIC50) is 4.47 in test [1] and 4.57 at Glutamate NMDA receptor. Further, the Ratio in test [2] turned out to be 1.
`O=C(O)c1cc(=O)c2ccccc2[nH]1` [TRANSTORINE] gave a negative logarithm of the IC50 (pIC50) in test [1] of 4.15.
Consider `O=C(O)CCc1c(C(=O)O)[nH]c2cccc(F)c12`, for which the values for the pIC50 (in [1]; on Glutamate NMDA receptor) were 4.29 and 4.77, respectively. For the same compound, in [2], the Ratio turned out to be 3.
Turning to `O=C(O)c1cc2c(Cl)cc(Cl)cc2[nH]1`, the pIC50 in test [1] was under 3.00. Also, the Ratio in test [2] was over 150.
In the case of `O=C(O)CCc1c(C(=O)O)[nH]c2c1ccc1ccccc12`, the negative logarithm of the IC50 (pIC50) on Glutamate NMDA receptor is under 4.00.
For the compound `O=C(O)COc1cc(C(=O)O)nc2ccccc12`, the results for the pIC50 (in [1]; at Glutamate NMDA receptor) were 3.15 and 4.60, respectively. In [2], the Ratio came out at 28.
As for `O=C(O)CCc1c(C(=O)O)[nH]c2cc(C(F)(F)F)ccc12`, at Glutamate NMDA receptor, the negative logarithm of the IC50 (pIC50) was 5.10.
On the same count and under the same terms, as for `O=C(O)CCc1c(C(=O)O)[nH]c2cc(F)cc(F)c12`, the figure is 5.40; as for `COc1cc(OC)c2c(CCC(=O)O)c(C(=O)O)[nH]c2c1`, under 4.00.
Turning to `O=C(O)CCc1c(C(=O)O)[nH]c2ccc(Cl)cc12`, the results for the pIC50 (in [1]; at Glutamate NMDA receptor) were 4.60 and 4.64, respectively. In test [2], the Ratio came to 2.
In the case of `O=C(O)CCc1c(C(=O)O)[nH]c2cccc(Cl)c12`, the negative logarithm of the IC50 (pIC50) in test [1] is 4.22. Besides, in test [2], the Ratio stood at 10.
